Laboratory results as given in ChEMBL document CHEMBL1155885, “Discovery and optimization of pyridazinone non-nucleoside inhibitors of HIV-1 reverse transcriptase” (Bioorg Med Chem Lett, 2008).

Legend:
Cytochrome P450 3A4 = Cytochrome P450 3A4 (Homo sapiens, UniProt P08684); test: Inhibition of recombinant CYP3A4; format: ADME
In short: (§1)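 Fluorogenic assay using 7-benzyloxy-4-(trifluoromethyl)-coumarin as substrate; IC50 reported in micromolar.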

[1] = target: T1, Human immunodeficiency virus type 1 reverse transcriptase (Human immunodeficiency virus 1, UniProt Q72547); test: Inhibition of HIV1 wild-type reverse transcriptase by scintillation counting assay
[2] = target: Human immunodeficiency virus type 1 reverse transcriptase (Human immunodeficiency virus 1, UniProt Q72547, Y181C); test: Inhibition of HIV1 reverse transcriptase Y181C mutant by scintillation counting assay
[3] = test system: Human immunodeficiency virus 1; test: Antiviral activity against HIV1 with reverse transcriptase K103N mutation in human MT4 cells assessed as reduction of virus-induced cytopathic effect; format: functional, organism-based; details: Human immunodeficiency virus 1, MT4
In short: (§2)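 MT4 cells infected with HIV-1 and incubated with compound in the presence of 10% fetal bovine serum. Read-out is the reduction of virus-induced cytopathic effect. EC50 derived; each value is the mean of at least two independent assays.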

[4] = target: Human immunodeficiency virus type 1 reverse transcriptase (Human immunodeficiency virus 1, UniProt Q72547, K103N); test: Inhibition of HIV1 reverse transcriptase K103N mutant by scintillation counting assay
[5] = test system: Human immunodeficiency virus 1; test: Antiviral activity against HIV1 in human MT4 cells assessed as reduction of viral-induced cytopathic effect; format: functional, organism-based; details: Human immunodeficiency virus 1, MT4
[6] = test system: Human immunodeficiency virus 1; test: Antiviral activity against HIV1 with reverse transcriptase Y181C mutation in human MT4 cells assessed as reduction of virus-induced cytopathic effect; format: functional, organism-based; details: Human immunodeficiency virus 1, MT4; in short: as §2
[7] = test system: Human immunodeficiency virus 1; test: Antiviral activity against HIV1 with reverse transcriptase K103N/Y181C mutation in human MT4 cells assessed as reduction of virus-induced cytopathic effect; format: functional, organism-based; details: Human immunodeficiency virus 1, MT4; in short: as §2
[8] = test system: Human immunodeficiency virus 1; test: Antiviral activity against HIV1 in human MT4 cells assessed as reduction of viral-induced cytopathic effect in presence of human serum; format: functional, organism-based; details: Human immunodeficiency virus 1, MT4
In short: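 HIV-1-infected MT4 cells incubated with compound in presence of 40% human serum; reduction of viral cytopathic effect measured; EC50 derived.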

[9] = test system: Human immunodeficiency virus 1; test: Antiviral activity against HIV1 with reverse transcriptase G190A mutation in human MT4 cells assessed as reduction of virus-induced cytopathic effect; format: functional, organism-based; details: Human immunodeficiency virus 1, MT4; in short: as §2
[10] = test system: Human immunodeficiency virus 1; test: Antiviral activity against HIV1 with reverse transcriptase K103N/L100I mutation in human MT4 cells assessed as reduction of virus-induced cytopathic effect; format: functional, organism-based; details: Human immunodeficiency virus 1, MT4; in short: as §2
[11] = Bioavailability in rat at 2.5 mg/kg, iv; format: ADME, organism-based; details: in vivo
In short: (§3)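 Rats given 2.5 mg/kg intravenously; half-life determined; apparent oral bioavailability calculated relative to oral dosing.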

Cytochrome P450 1A2 = target: T2, Cytochrome P450 1A2 (Homo sapiens, UniProt P05177); test: Inhibition of CYP1A2; format: ADME; in short: as §1
T2 sequence (P05177 whole entry): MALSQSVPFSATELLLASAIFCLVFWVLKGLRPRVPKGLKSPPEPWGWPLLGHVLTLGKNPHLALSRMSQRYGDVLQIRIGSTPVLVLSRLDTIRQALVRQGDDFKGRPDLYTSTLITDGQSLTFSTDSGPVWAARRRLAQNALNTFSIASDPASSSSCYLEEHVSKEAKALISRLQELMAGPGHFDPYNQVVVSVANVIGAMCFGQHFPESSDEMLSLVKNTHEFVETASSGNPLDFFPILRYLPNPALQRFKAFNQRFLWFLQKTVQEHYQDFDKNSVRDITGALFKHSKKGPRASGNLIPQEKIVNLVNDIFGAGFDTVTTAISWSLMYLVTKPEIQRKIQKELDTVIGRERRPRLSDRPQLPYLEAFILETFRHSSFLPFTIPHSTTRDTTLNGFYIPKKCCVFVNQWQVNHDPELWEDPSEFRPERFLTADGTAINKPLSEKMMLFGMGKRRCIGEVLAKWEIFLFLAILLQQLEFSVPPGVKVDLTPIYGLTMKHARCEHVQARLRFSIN

Cytochrome P450 2D6 = Cytochrome P450 2D6 (Homo sapiens, UniProt P10635); test: Inhibition of CYP2D6; format: ADME; in short: as §1
Sequence of Cytochrome P450 2D6 (P10635 whole entry): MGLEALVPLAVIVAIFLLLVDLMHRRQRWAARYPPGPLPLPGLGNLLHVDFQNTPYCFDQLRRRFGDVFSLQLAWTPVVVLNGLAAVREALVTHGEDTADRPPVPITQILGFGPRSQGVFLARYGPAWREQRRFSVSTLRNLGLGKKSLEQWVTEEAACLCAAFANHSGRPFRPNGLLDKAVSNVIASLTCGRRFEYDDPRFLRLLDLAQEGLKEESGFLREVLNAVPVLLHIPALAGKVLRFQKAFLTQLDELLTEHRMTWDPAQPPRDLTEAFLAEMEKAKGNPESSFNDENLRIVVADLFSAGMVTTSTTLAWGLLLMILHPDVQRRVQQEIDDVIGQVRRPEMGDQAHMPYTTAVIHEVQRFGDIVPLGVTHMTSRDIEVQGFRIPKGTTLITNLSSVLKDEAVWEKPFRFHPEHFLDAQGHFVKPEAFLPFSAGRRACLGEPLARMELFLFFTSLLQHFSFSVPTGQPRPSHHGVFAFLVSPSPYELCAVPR

Cytochrome P450 2C9 = Cytochrome P450 2C9 (Homo sapiens, UniProt P11712); test: Inhibition of CYP2C9; format: ADME; in short: as §1
Sequence of Cytochrome P450 2C9 (P11712 whole entry): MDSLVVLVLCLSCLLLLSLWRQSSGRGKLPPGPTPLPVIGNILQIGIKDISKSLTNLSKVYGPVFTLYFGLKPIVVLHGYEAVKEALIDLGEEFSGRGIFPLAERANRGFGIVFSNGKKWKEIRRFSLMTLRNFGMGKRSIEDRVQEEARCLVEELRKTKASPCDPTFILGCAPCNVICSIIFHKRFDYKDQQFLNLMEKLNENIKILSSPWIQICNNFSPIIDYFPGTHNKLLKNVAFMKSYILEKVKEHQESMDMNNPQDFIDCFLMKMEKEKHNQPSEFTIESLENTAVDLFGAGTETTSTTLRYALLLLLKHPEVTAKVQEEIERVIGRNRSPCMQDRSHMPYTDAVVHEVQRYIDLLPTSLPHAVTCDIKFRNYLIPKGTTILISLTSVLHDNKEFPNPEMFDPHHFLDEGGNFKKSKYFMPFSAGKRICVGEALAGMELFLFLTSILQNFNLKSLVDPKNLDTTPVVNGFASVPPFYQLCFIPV

[12] = Half life in dog at 2.5 mg/kg, iv; format: ADME, organism-based, Canis lupus familiaris; parameters: dose 2.5 mg/kg, route intravenous; details: in vivo
[13] = Cmax in dog at 5 mg/kg, po; format: ADME, organism-based, Canis lupus familiaris; parameters: dose 5 mg/kg, route oral; details: in vivo
[14] = Half life in rat at 2.5 mg/kg, iv; format: ADME, organism-based; parameters: dose 2.5 mg/kg, route intravenous; details: in vivo; in short: as §3
Cytochrome P450 2C19 = Cytochrome P450 2C19 (Homo sapiens, UniProt P33261); test: Inhibition of CYP2C19; format: ADME; in short: as §1
Sequence of Cytochrome P450 2C19 (P33261 whole entry): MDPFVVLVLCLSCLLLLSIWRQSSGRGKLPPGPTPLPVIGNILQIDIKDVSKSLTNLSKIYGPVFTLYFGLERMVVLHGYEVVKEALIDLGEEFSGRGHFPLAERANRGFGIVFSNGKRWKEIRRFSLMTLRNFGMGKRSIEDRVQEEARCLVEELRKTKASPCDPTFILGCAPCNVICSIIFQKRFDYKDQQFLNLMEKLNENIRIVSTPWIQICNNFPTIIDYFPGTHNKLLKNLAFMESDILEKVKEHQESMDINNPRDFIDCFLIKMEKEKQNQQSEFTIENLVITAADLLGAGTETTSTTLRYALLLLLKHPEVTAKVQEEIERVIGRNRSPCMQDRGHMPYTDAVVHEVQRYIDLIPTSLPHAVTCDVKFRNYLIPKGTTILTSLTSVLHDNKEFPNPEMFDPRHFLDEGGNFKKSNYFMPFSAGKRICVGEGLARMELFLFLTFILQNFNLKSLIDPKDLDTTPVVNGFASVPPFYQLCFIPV

[15] = Bioavailability in dog at 2.5 mg/kg, iv; format: ADME, organism-based, Canis lupus familiaris; details: in vivo
[16] = target: T1, Human immunodeficiency virus type 1 reverse transcriptase; test: Binding affinity to HIV1 wild-type reverse transcriptase by surface plasmon resonance spectroscopy
Canis familiaris = test: AUC in dog at 5 mg/kg, po; format: ADME, organism-based, Canis lupus familiaris, Plasma; parameters: dose 5 mg/kg, route oral; details: in vivo
[17] = Cmax in rat at 5 mg/kg, po; format: ADME, organism-based; parameters: dose 5 mg/kg, route oral; details: in vivo
In short: (§4)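 Rats dosed orally at 5 mg/kg; plasma Cmax and AUC determined.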

Rattus norvegicus = test: AUC in rat at 5 mg/kg, po; format: ADME, organism-based, Plasma; parameters: dose 5 mg/kg, route oral; details: in vivo; in short: as §4

Sequence of Cytochrome P450 3A4 (P08684 whole entry): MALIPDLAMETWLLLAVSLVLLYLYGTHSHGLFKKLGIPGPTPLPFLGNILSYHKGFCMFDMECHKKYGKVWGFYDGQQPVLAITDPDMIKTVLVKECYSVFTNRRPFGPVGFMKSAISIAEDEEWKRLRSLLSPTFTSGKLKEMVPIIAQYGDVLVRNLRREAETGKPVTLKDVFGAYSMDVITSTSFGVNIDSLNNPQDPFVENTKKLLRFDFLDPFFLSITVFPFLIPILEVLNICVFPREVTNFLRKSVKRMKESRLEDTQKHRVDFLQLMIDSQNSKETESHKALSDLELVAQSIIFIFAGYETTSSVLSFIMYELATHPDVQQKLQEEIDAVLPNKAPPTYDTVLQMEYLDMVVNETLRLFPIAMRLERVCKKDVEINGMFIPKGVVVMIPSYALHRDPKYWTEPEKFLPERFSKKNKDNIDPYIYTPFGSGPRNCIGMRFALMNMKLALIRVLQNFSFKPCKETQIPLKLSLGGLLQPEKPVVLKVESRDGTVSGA

Structure (SMILES): O=C(c1cccc(Cl)c1)c1cc(Cc2ccc(=O)[nH]n2)cc2ccoc12
- IC50 (Cytochrome P450 3A4): 600 nM
- IC50 [1]: 8200 nM

Structure (SMILES): O=C(c1ccc(Cl)cc1)c1cc(Cc2ccc(=O)[nH]n2)cc2ccoc12
- IC50 [1]: 400 nM
- IC50 [2]: 360 nM
- EC50 [3]: 70 nM
- IC50 [4]: 260 nM
- EC50 [5]: 80 nM
- EC50 [6]: 210 nM

Structure (SMILES): O=c1ccc(Cc2ccc(Cl)c(Oc3ccccc3)c2F)n[nH]1
- IC50 [1]: 100 nM
- IC50 [2]: 500 nM
- IC50 [4]: 430 nM

Structure (SMILES): O=c1ccc(Cc2cccc(Oc3cccc(Cl)c3)c2)n[nH]1
- IC50 [1]: 21000 nM

Structure (SMILES): O=c1ccc(Cc2ccc(Cl)c(Oc3ccccc3)c2)n[nH]1
- IC50 [1]: 520 nM
- IC50 [2]: 5490 nM
- IC50 [4]: 3350 nM

Structure (SMILES): O=c1ccc(Cc2cc(Cc3cccc(Cl)c3)c3occc3c2)n[nH]1
- IC50 (Cytochrome P450 3A4): 180 nM
- IC50 [1]: 3900 nM

Structure (SMILES): Cc1cc(Cc2ccc(Cl)c(Oc3cc(C#N)cc(C#N)c3)c2F)n[nH]c1=O
- EC50 [7]: 19 nM
- EC50 [4]: 2 nM
- EC50 [8]: 7 nM
- EC50 [9]: 1 nM

Structure (SMILES): O=C1Nc2ccc(Cl)cc2C(C#CC2CC2)(C(F)(F)F)O1 (single isomer, unassigned) [EFAVIRENZ]
- EC50 [7]: 83 nM
- EC50 [8]: 19 nM
- EC50 [10]: > 500 nM
- EC50 [9]: 6 nM

Structure (SMILES): Cc1cc(Cc2ccc(Cl)c(Oc3ccccc3)c2F)n[nH]c1=O
- IC50 [1]: 20 nM
- IC50 [2]: 210 nM
- IC50 [4]: 50 nM

Structure (SMILES): Cc1cc(Cc2ccc(Cl)c(Oc3ccccc3)c2)n[nH]c1=O
- IC50 [1]: 360 nM
- IC50 [2]: 2130 nM
- IC50 [4]: 920 nM

Structure (SMILES): COc1cc(C#N)cc(Oc2c(Cl)ccc(Cc3cc(C)c(=O)[nH]n3)c2F)c1
- EC50 [7]: 31 nM
- EC50 [8]: 15 nM
- EC50 [10]: 2 nM
- EC50 [9]: 1 nM

Structure (SMILES): O=c1ccc(Cc2ccc(Cl)c(Oc3cccc(Cl)c3)c2)n[nH]1
- IC50 [1]: 100 nM

Structure (SMILES): Cc1cc(Cl)cc(Oc2cccc(Cc3ccc(=O)[nH]n3)c2)c1
- IC50 [1]: 14000 nM

Structure (SMILES): Cc1ccc(Cc2ccc(=O)[nH]n2)cc1Oc1cccc(Cl)c1
- IC50 [1]: 640 nM

Structure (SMILES): Cc1cc(Cc2ccc(Cl)c(Oc3cc(F)cc(C#N)c3)c2F)n[nH]c1=O
- bioavailability [11]: 61%
- IC50 (Cytochrome P450 3A4): 24000 nM
- IC50 (Cytochrome P450 1A2): > 50 µM
- IC50 (Cytochrome P450 2D6): > 50 µM
- EC50 [7]: 41 nM
- IC50 (Cytochrome P450 2C9): 8 µM
- half-life [12]: 384 min
- Cmax [13]: 1470 nM
- half-life [14]: 228 min
- EC50 [4]: 2 nM
- IC50 (Cytochrome P450 2C19): 21 µM
- bioavailability [15]: 34%
- Kd [16]: 8.4 nM
- EC50 [8]: 11 nM
- AUC (Canis familiaris): 8.8 uM.hr/ml
- EC50 [10]: 3 nM
- Cmax [17]: 2300 nM
- EC50 [9]: 1 nM
- AUC (Rattus norvegicus): 22.4 uM.hr/ml

Structure (SMILES): O=c1ccc(Cc2cc(Oc3cccc(Cl)c3)c3occc3c2)n[nH]1
- IC50 (Cytochrome P450 3A4): 410 nM
- IC50 [1]: 1000 nM
